Bioassay records as filed in PubChem BioAssay.
procasp7 counter – activates human procaspase-7, counter-screen for procaspase-3 activators | P55210 | recombinant procaspase-7, Ac-DEVD-pNA absorbance 405 nm; D23A/D198A/D206A triple mutant, cannot self-cleave; scale: DMSO 0, 5 µM enzyme 100 | activation, % at 8.5 µM | 330,000 compounds, 0.093% hits | AID 463210;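 active = percent activation above the screen-wide mean plus 3 SD, cut at about 25% in these data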
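Test system: Procaspase-7 triple mutant (PC-7 D3A). Also added: Ac-DEVD-pNA substrate, 400 µM as added. Schedule: 1 h enzyme–compound preincubation and 2 h substrate reaction, both 25 °C. Signal: p-Nitroaniline absorbance at 405 nm, read at 0 and 120 min. Control set: low DMSO alone, high DMSO plus 5 µM PC-7.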
procasp3 activ – activates human procaspase-3; P42574; recombinant procaspase-3 D3A, Ac-DEVD-pNA absorbance 405 nm; activation, % at 8.5 µM; 330,000 compounds, 0.11% hits; AID 463141;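 active = activation above the mean of all tested compounds plus 3 SD, cut at about 21% in these data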;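 also: 0% = DMSO alone and 100% = DMSO wells spiked with extra 5 µM PC-3 D3A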
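assay system = Procaspase-3 D3A mutant | signal = absorbance at 405 nm, 0 and 120 min | times = 1 h preincubation plus 2 h reaction at 25 °C | repeats = single replicate | read-out = % activation between DMSO and enzyme-spiked controls | medium = Zinc-free HEPES saline buffer with Triton X-100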
PLC-gamma1 inh – PLC-gamma1 (human) inhibition, primary screen; purified PLC-gamma1, fluorogenic substrate, fluorescence; inhibition, % at 12.2 µM; 370,000 compounds, 0.84% hits; in the data active = inhibition above about 9.5%
PLCb3 inh – inhibitors of human phospholipase C beta3; AID 720704; inhibition, % at 12.2 µM; Purified PLC-beta3, fluorogenic substrate, fluorescence; 370,000 compounds, 0.18% hits; Q01970;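 also: 0% = median of compound wells on plate and 100% = full blocker control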
Arr AP2 block – human beta-arrestin and AP2 interaction inhibition; FITC-arrestin peptide / GST-AP2 beads, flow cytometry; AP2 beta2 appendage carries R879A mutation; inhibition, % at 10 µM; 340,000 compounds, 0.31% hits;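 active = inhibition above a set limit, near 3 SD of compounds lacking own fluorescence, cut at about 54% in these data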;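 also: plate controls were DMSO wells for no effect and 5 µM unlabelled arrestin peptide for full effect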
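Assay system: GST-AP2 R879A bound to glutathione beads, E. coli-expressed; Medium: PBS with 0.05% Tween 20 and 0.1% BSA; Also added: fluorescein-tagged arrestin peptide at 50 nM final; Timing: 12 min plus 1 h, RT; Measured by: flow cytometry, FL1 (488/535 nm); Evaluation: percent drop in bead-associated FITC signal.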
sPLA2-III inh – Inhibits HGIII-sPLA2 liposome hydrolysis, primary screen; Q9NZ20; QFRET BODIPY PC-A2 liposome hydrolysis, fluorescence; inhibition, % at 12.2 µM; 370,000 compounds, 0.56% hits;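 active = inhibition above mean plus 3 SD of compounds lying within the high and low control bounds, cut at about 19% in these data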;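 also: 0% = median of test compound wells and 100% = no enzyme DMSO wells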
PLCgamma1 ctr – counter-screen for PLC-beta3 inhibitors: inhibitors of human PLC-gamma1. 3,300 compounds, 3.1% hits. inhibition, % at 12.3 µM. AID 743258. purified PLC-gamma1, fluorogenic substrate, fluorescence. shares compounds with PLC-gamma1 inh; in the data active = inhibition above about 9.5%
PLCb3 confirm – confirmation of human PLC-beta3 inhibitors. shares compounds with PLC-gamma1 inh. purified PLC-beta3, fluorogenic substrate fluorescence. inhibition, % at 12.3 µM. 3,300 compounds, 1% hits. AID 743261
Active calls of the source: *; . = no result shown. Most compounds without a hit are left out; they make up all but 1.9% or so of the library. Rule as the data show it, unless noted: active = inhibition above about 11%; inactive = the rest.

SMILES | procasp7 counter | procasp3 activ | PLC-gamma1 inh | PLCb3 inh | Arr AP2 block | sPLA2-III inh | PLCgamma1 ctr | PLCb3 confirm
CC(C)NC(=O)C1(C)CN(S(C)(=O)=O)CC(=O)N1CC(F)(F)F (stereo not drawn) | . | . | 2 | 2 | . | 4 | . | .
Cc1ccc(C(=O)NNC(=O)C2CCN(S(=O)(=O)c3ccc(C)cc3)CC2)cc1 | 4 | 13 | 3 | -3 | -14 | -9 | . | .
CNCCC=C1c2ccccc2CCc2ccccc21 | -8 | 1 | 12* | 0 | 22 | 12 | -5 | -11
NN1C(=O)/C(=C\c2ccco2)SC1=S | -28 | -23 | 18* | -8 | 14 | -8 | -7 | -5
Cc1cccc(Oc2ccc(C(=O)NC3CCSC3=O)cn2)c1C (stereo not drawn) | 7 | -17 | 4 | 15* | -3 | 4 | -1 | 0
O=S1(=O)c2ccc(Br)cc2OC[C@H](Cc2ccccc2)N1Cc1cn(Cc2ccc(Br)cc2)nn1 | . | . | 0 | 1 | . | 7 | . | .
Cc1nnc(N/N=C/c2cccc(OCc3ccc(Cl)c(Cl)c3)c2)n1N | 2 | -15 | 13* | 11* | 11 | 0 | -21 | -13
CCc1ccc(CCNC(=O)OCCCN2CCC3(CCC(c4ccccc4)CC3)C2=O)cc1 (stereo not drawn) | . | . | 0 | -10 | . | -31 | . | .
Cc1cc(Cl)c(OCCCN2CCCCC2)c(Br)c1 | 1 | 10 | 10* | 6 | 9 | 2 | -5 | 0
COC(=O)c1cc(-c2ccc(C)cc2)c(=O)n2c1CCC2 | . | . | -8 | -11 | . | 15 | . | .
COCCCNCCCCOc1ccc(Br)cc1Cl | 6 | 1 | 3 | 2 | -3 | -7 | . | .
Cc1ccc(-c2n[nH]c(=S)n2-c2ccccc2)cc1 | -15 | -14 | -2 | -1 | 4 | 13 | . | .
Cc1c(C(=O)O)sc2ncn(C)c(=O)c12 | 19 | 1 | 14* | 7 | 1 | 7 | -7 | -6
Nc1n[nH]c(N)c1N=Nc1ccc(Cl)cc1 | 10 | 0 | 20* | 14* | -17 | 9 | 6 | 6
CC1CCN(C2=NC(=O)N(c3ccc(Br)cc3)C(=O)C2)CC1 | . | . | -5 | -4 | . | 0 | . | .
NC(=O)c1ccc(NC(=O)COC(=O)CCC2CCCCC2)cc1 | -1 | -7 | 14* | -6 | 3 | -8 | -5 | -3
CCC(C)[C@H](NC(=O)Nc1cccc(Br)c1)C(=O)OC (stereo partly drawn) | 2 | -8 | 13* | 9 | 1 | -3 | -6 | -1
Cn1ccnc1CN1CCC[C@]2(CC[C@H](CCC#N)O2)C1 | . | . | 1 | 3 | . | 2 | . | .
CCCCN1CC(COCc2ccccc2)Oc2cccc(Oc3cc(C)c(C)c(C)c3)c2S1(=O)=O (stereo not drawn) | . | . | 4 | 3 | 10 | 8 | . | .
O=C(CN(C1CC1)S(=O)(=O)c1ccc(S(=O)(=O)N2CCCCCC2)cc1)Nc1ccccc1 | 3 | -4 | -4 | 0 | -10 | 5 | . | .
Cc1nc(SCC(=O)Nc2cc(S(=O)(=O)N3CCOCC3)ccc2Cl)nc(C)c1C | -5 | 4 | 11* | -1 | 27 | -3 | -3 | 1
CC(C)Cn1c(N)c(C(=O)CSc2nc3ccccc3c(=O)n2CCCN2CCOCC2)c(=O)n(C)c1=O | 12 | -7 | . | . | . | . | . | .
Cn1nc(C(=O)N2CCN(c3cccc(Cl)c3)CC2)c2c1-c1ccccc1S(=O)(=O)C2 | -1 | 4 | -1 | 3 | -11 | -1 | . | .
CCCC1/C(=N/O)CC(c2ccccc2)NC1c1ccccc1 (stereo not drawn) | -2 | -7 | 10* | 10 | 0 | 18 | 4 | 4
COC(=O)[C@]12C[C@H](CC(=O)N3CCCC3)C(=O)N(CCC3=CCCCC3)C1=C[C@H](C1CCCC1)O[C@@H]2C | . | . | 11* | 1 | . | 9 | -3 | 0
SMILES | procasp7 counter | procasp3 activ | PLC-gamma1 inh | PLCb3 inh | Arr AP2 block | sPLA2-III inh | PLCgamma1 ctr | PLCb3 confirm
Cc1cc2oc(C(=O)Nc3nonc3C)c(C)c2cc1C | 0 | 2 | 9.6* | -11 | -9 | 7 | -13 | -13
CCC(Sc1nc(C)cc(C)n1)C(=O)Nc1cc(C)on1 (stereo not drawn) | 3 | 1 | 11* | 11* | 31 | -2 | -6 | -1
CN(Cc1ccccc1)C(=O)COC(=O)COc1ccc(C#N)cc1 | 9 | 7 | 9.8* | 0 | -13 | -2 | -4 | 1
CC12c3ccccc3C(c3ccccc31)C1C(=O)N(c3cccnc3)C(=O)C12 (stereo not drawn) | -3 | 8 | 12* | 10 | 2 | -4 | -4 | -3
CC(C)NC(=O)CSc1nc2ccccc2n1CC(=O)N1CCc2ccccc21 | -4 | 1 | . | . | 4 | . | . | .
CSc1nc2c(c(C(F)(F)F)n1)CC(C)CC2 (stereo not drawn) | -1 | 7 | 9.6* | -3 | -2 | 1 | 2 | 1
Cn1c(=O)c2c(ncn2CCC(=O)N/N=C/c2ccccc2)n(C)c1=O | 3 | -14 | 11* | 11* | -2 | 6 | -5 | -1
COCCCNCCOCCSc1ccc(Cl)cc1 | 2 | 5 | -2 | 1 | -1 | 1 | . | .
CC(C)C[C@H](NC(=O)CCCn1nnc2ccccc2c1=O)C(=O)O | 3 | 2 | 0 | -6 | 2 | 2 | . | .
Cc1ccc(Oc2nnc(-c3ccccc3)cc2C#N)cc1 | 1 | -2 | 3 | 2 | 20 | -1 | . | .
CN1C(=O)C[C@@](C#N)(C(=O)Nc2nc3ccc(F)cc3s2)[C@H]1c1ccccc1 | . | . | -1 | 3 | . | -6 | . | .
CC(C)N1CCCCC(NC(=O)Cc2ccccc2)C1=O (stereo not drawn) | . | . | 7 | 9 | . | 11 | . | .
O=C(NC1CCCCN(Cc2cccc(C(F)(F)F)c2)C1=O)c1ccc(COc2ccccc2)cc1 (stereo not drawn) | . | . | 0 | 0 | . | -25 | . | .
CC1=CC(=O)C(C(C)C)=C/C1=N/OC(=O)c1cccc([N+](=O)[O-])c1 | -10 | -7 | 0 | -1 | 3 | -28 | . | .
CC(=O)Nc1ccc(NS(=O)(=O)c2cc(Cl)ccc2Cl)cc1 | 9 | -1 | 9.7* | -4 | -8 | 4 | -3 | 0
